The values that follow come from PubChem BioAssay.

The source made the active and inactive calls.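 Rule for the calls, unless noted: active = a full or partial loss of lipid-probe fluorescence in the fish gall bladder, intestine or both, judged by eye; inactive = no fluorescence loss, or compound toxic to the fish.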

Assay [1] is described as follows: inhibitors of TNFa-induced NFkB p65 translocation, primary screen, imaging, HUVEC, MLSMR starter and 10KST1 sets (AID 438;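 active = inhibition above 20% together with a positive visual image hit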;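 note: compound added about 3h40 before a 20 min TNFalpha stimulation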;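 for inhibition: signal is the nuclear over cytoplasmic p65 intensity ratio per well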). The settings on record: HUVEC TNFa-induced p65 nuclear translocation; cell count: measured here: nuclei count (cytotoxicity indicator), at 2.08 µM unless noted; inhibition: at 2 µM, stronger effect = higher value unless noted.
The nature of assay [2]: inhibitors of E-selectin induction by TNFa, primary screen, imaging, HUVEC, immunofluorescence, MLSMR starter and 10KST1 sets (AID 487;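 active = visually confirmed hit in the image check and inhibition above 20%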;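 for inhibition: signal is fraction of cell area covered by stained E-selectin grains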;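 for nuclei count: 100% = median nuclei count of all wells on the same plate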). Conditions: HUVEC TNFalpha-induced E-selectin immunofluorescence imaging, at 2 µM; inhibition: stronger effect = higher value; nuclei count: measured here: cell number, toxicity.
Assay [3] can be described thus: DUSP6 inhibitors restoring Erk phosphorylation by chemical complementation, primary imaging in DUSP6-transfected HeLa (AID 609;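 active = compounds giving at least 50% inhibition in the cell-based MKP-3 phosphatase rescue imaging test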;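 for inhibition: phospho-Erk level distribution per well compared with pooled transfected vehicle control wells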). The settings on record: HeLa MKP-3 transfected, phospho-Erk imaging KS statistic, at 10 µM.
Assay [4] addresses Dual specificity protein phosphatase 6 (Homo sapiens) (UniProt Q16828). Described as above. The settings on record: HeLa MKP-3 transfected, phospho-Erk imaging KS statistic, at 10 µM, stronger effect = higher value.
Assay [5] has as its target Voltage-gated potassium channel subunit beta-2 (Rattus norvegicus) (UniProt P62483). Kind of assay: KvBeta enzyme negative modulators, primary screen, biochemical, NADPH fluorescence (AID 622;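 active = fluorescence slope higher than the sample average by over 3 SD, cut at about -0.22 in these data, passing the limit was not always enough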;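 note: slope of raw intensity against log time taken from 70 to 1610 s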). The settings on record: recombinant KvBeta, 4-cyanobenzaldehyde reduction, at 10 µM, stronger effect = higher value.
The target is the same in assay [6]. Kind of assay: KvBeta positive modulators, primary screen, biochemical, NADPH fluorescence (AID 623;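 active = NADPH fluorescence slope more negative than the mean of all samples by about 3 SD, 99.7% confidence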;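 note: fluorescence intensity change per second fitted from 20 to 320 s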). The settings on record: Recombinant KvBeta, NADPH fluorescence decrease slope, 10 min; at 10 µM; stronger effect = lower value.
The target in assay [7] is Muscarinic acetylcholine receptor M4 (Homo sapiens) (UniProt P08173). The experiment in a line: compounds altering M4/GIRK thallium flux, either direction, primary screen, M4 allosteric agonist project, cell-based, HEK293 M4/GIRK, BTC-AM (AID 625;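 active = fluorescence slope after compound addition differing from the mean of all tested samples at 99.7% confidence, mostly higher but some lower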;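 note: thallium influx through GIRK channels coupled to M4 in HEK293 cells with BTC-AM dye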). The settings on record: at 10 µM, actives lie on both sides. The method, boiled down: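 assay system = HEK293 cells with M4 receptor and GIRK channels | medium = pH 7.3 thallium assay buffer | doses = 10 µM final, single point | timing = cells overnight at 37 °C, BTC-AM loading 1 h, reads 2 min total | signal = BTC-AM fluorescence, 1 Hz kinetic reads | read-out = post-addition slope, 15–24 s, of baseline-normalized fluorescence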

Assay [8] is described as follows: inhibitors of larval lipid processing in zebrafish, primary screen, whole organism, PED6 fluorescence, gall bladder and intestine (AID 686).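 Note: larvae 5 to 7 days old with five fish per well; signal comes from phospholipase A2 cleavage of quenched PED6 carried via bile; overnight exposure to compound and PED6 before scoring.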 The settings on record: Zebrafish larvae PED6 lipid processing, fluorescence scoring. In short, it runs like this: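 Also added: quenched phospholipase substrate PED6, 100 nM final, ingested by larvae; System: zebrafish larvae, 5-7 d; Quantity: 5 larvae per well; Compound: 20 µM single dose; Schedule: overnight compound and PED6 incubation; Read-out: visual per-well fluorescence inhibition score; Measured by: By-eye fluorescence microscopy; Medium: E3.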

The nature of assay [9]: inhibitors of Chlamydomonas gravitaxis, primary screen, whole organism, Chlamydomonas reinhardtii, WT vs cilia-less mutant, absorbance, 96-well (AID 463189;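 active = inhibition at or above 50% relative to wild type and mutant plate controls; inactive = inhibition below 50%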;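 note: 0% = wild type cc124 cells in DMSO and 100% = ciliumless bld1 mutant cells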). The settings on record: OD600 absorbance, 2 days, at 10 µM, stronger effect = higher value.
Where [10] appears, read: measured here: cell density z-score.
The mark [11] stands for this setting: measured here: nuclear c-Myc green intensity z-score.
Where [12] appears, read: measured here: nuclear pErk red intensity z-score, stronger effect = higher value.

Sequence of Muscarinic acetylcholine receptor M4 (Homo sapiens) (P08173 whole entry, looked up): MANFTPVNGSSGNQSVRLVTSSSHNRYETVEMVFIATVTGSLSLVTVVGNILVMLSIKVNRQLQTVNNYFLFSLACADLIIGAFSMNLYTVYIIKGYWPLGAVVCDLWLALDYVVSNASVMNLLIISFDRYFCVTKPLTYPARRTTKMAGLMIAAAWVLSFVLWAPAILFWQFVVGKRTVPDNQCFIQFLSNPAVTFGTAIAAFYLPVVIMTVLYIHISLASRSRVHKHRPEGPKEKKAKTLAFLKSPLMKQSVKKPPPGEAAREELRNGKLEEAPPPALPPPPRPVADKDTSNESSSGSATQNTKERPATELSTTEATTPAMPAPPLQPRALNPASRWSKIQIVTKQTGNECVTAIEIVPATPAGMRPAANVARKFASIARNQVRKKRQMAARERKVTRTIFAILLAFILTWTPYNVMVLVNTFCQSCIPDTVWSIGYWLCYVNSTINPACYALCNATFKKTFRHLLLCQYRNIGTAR
Sequence of Voltage-gated potassium channel subunit beta-2 (Rattus norvegicus) (P62483 whole entry, looked up): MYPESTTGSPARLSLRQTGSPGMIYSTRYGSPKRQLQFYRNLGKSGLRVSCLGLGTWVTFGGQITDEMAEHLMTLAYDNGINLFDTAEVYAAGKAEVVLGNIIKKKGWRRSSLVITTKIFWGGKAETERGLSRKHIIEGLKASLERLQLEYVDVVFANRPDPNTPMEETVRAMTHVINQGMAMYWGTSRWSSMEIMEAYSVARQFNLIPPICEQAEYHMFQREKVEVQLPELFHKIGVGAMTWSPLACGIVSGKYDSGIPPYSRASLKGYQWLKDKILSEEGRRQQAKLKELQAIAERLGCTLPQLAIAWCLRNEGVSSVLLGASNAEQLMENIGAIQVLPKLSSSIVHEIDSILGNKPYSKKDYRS
Sequence of Dual specificity protein phosphatase 6 (Homo sapiens) (Q16828 whole entry, looked up): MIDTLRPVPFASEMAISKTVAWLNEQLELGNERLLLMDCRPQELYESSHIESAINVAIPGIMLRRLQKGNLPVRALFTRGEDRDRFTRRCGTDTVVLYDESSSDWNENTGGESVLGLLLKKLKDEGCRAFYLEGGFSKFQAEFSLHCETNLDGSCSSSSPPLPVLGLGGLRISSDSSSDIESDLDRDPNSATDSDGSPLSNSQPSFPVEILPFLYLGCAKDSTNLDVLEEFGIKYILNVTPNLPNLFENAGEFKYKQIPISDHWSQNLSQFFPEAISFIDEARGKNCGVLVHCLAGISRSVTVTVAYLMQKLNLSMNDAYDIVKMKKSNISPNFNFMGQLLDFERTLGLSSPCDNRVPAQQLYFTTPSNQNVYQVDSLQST

As for `CC1(C)NCCN2C(=O)CSC21` (stereo unspecified), the cell count in assay [1] came out at 652. Also, the inhibition in assay [1] is -12.6% (inactive); in assay [2], -216% (inactive); in [4] it was 4.72% (inactive); in [9], 9.56% (inactive). This compound came in with a nuclei count in assay [2] of 158%. Further, the z-score in assay [3] (setting [10]) turned out to be 0.771; in assay [3] (setting [11]), 0.411; in [3] (setting [12]), 0.0731. Moreover, the figures for the fluorescence slope in [5] and in assay [7] were -0.493 (inactive) and 0.00571 (inactive), respectively. Besides, the NADPH fluorescence slope in assay [6] was -5.8e-05 (inactive). In addition, the compound was classed as inactive in assay [8].

Consider `OC(c1ccc(F)cc1)C(c1ccccc1)N1CCOCC1` (stereo unspecified), for which the cell count in assay [1] is 679. Moreover, the inhibition was 2.9% (inactive) in [1], 8% (inactive) in [2], -13.3% (inactive) in assay [4] and -7.5% (inactive) in assay [9]. The compound also had a nuclei count in assay [2] of 153%. Also, the z-score is -0.0994 in assay [3] (setting [10]), 1.62 in assay [3] (setting [11]) and 0.344 in assay [3] (setting [12]). Besides, the results for the fluorescence slope in [5] and in assay [7] were -0.427 (inactive) and 0.00525 (inactive), respectively. For the same compound, the NADPH fluorescence slope in assay [6] was -3.5e-05 (inactive). Also, the call in assay [8] was inactive.

In the case of `CCCN(CC#CCO)CCC`, in assay [1], the cell count was determined as 701. Also, the inhibition in assay [1] was 11.7% (inactive); in [2], -121% (inactive); in assay [4], -11.4% (inactive); in assay [9], -2.44% (inactive). The nuclei count in assay [2] was 162%. In addition, the z-score in [3] (setting [10]) was determined as 0.317; in [3] (setting [11]), 1.4; in assay [3] (setting [12]), 0.749. Also, the fluorescence slope in [5] was -0.448 (inactive); in [7] it was 0.00435 (inactive). Besides, the NADPH fluorescence slope in [6] is -4.9e-05 (inactive). The call in assay [8] was inactive.

Take `Cn1c(O)c(C=NCCCNC2CCCCC2)c(=O)n(C)c1=O`: the cell count in [1] is 420. The inhibition in assay [1] is 1.2% (inactive); in assay [2], -81.5% (inactive); in [4], 26.5% (inactive); in assay [9], -2.14% (inactive). The same compound had a nuclei count in assay [2] of 131%. Besides, the z-score was 0.261 in assay [3] (setting [10]), -0.315 in assay [3] (setting [11]) and -0.515 in assay [3] (setting [12]). Besides, the fluorescence slope was -0.469 (inactive) in [5] and 0.00413 (inactive) in assay [7]. Besides, the NADPH fluorescence slope in [6] is -0.000127 (inactive). Further, in assay [8], the result was inactive.

Regarding `CC1(c2ccccc2)NCCN2C(=O)CSC21` (stereo unspecified), in [1], the cell count is 632. The inhibition is 2.3% (inactive) in assay [1], 32.4% (inactive) in [2], 1.12% (inactive) in [4] and 8.43% (inactive) in assay [9]. The compound also had a nuclei count in assay [2] of 147%. For the same compound, the z-score in assay [3] (setting [10]) is 1.05; in [3] (setting [11]), -0.953; in [3] (setting [12]) it was -0.166. For the same compound, the fluorescence slope in [5] was -0.477 (inactive); in assay [7] it was 0.00532 (inactive). For the same compound, the NADPH fluorescence slope in assay [6] is -6.1e-05 (inactive). Besides, the compound was called inactive in assay [8].

As to `O=C(c1ccco1)C12CN3CN(CN(C3)C1)C2`, the cell count in [1] was 403. For the same compound, the inhibition was -7% (inactive) in assay [1], -98.3% (inactive) in assay [2], 17.4% (inactive) in assay [4] and -4.37% (inactive) in assay [9]. The compound also registered a nuclei count in [2] of 165%. The z-score in assay [3] (setting [10]) is -0.216; in assay [3] (setting [11]) it was 0.212; in assay [3] (setting [12]), 0.209. Also, the results for the fluorescence slope in assay [5] and in assay [7] were -0.431 (inactive) and 0.00486 (inactive), respectively. In addition, the NADPH fluorescence slope in assay [6] was -0.000115 (inactive). Besides, the compound was classed as inactive in [8].

In assay [1], `OC1(c2ccc(F)cc2)CCNC1` (stereo unspecified) showed a cell count of 391. Further, the inhibition in assay [1] is -8% (inactive); in assay [2] it was -146% (inactive); in [4], 1.48% (inactive); in assay [9], 16.5% (inactive). Besides, the nuclei count in assay [2] came to 147%. Besides, the figures for the z-score in [3] (setting [10]), in [3] (setting [11]) and in [3] (setting [12]) were -0.692, -1.09 and 1.31, respectively. The fluorescence slope was -0.468 (inactive) in assay [5] and 0.00482 (inactive) in [7]. Moreover, the NADPH fluorescence slope in [6] is -0.000119 (inactive). Further, in [8], the compound was called inactive.
